Compound activity from PubChem.
Rows were chosen to be rich in hits. Some 8.9% of all compounds tested hit in one or more screens of this group.
HSV replic up: increases HSV replication in cells; AID 1956; HSV replication augmentation in cells, fold increase; 0.005% of 220,000 active; maximum fold increase; in the data active means maximum fold increase above about 1.5; tested in PC3 cells
bCat nuc transl: alters nuclear translocation of beta-catenin in HeLa cells | immunofluorescence imaging | nuclear translocation activity, % at 5 µM | 0.3% of 190,000 active;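 active means nuclear translocation activity above 50% at 5 µM, with a well cell count of 50 or more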;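 further: per-cell ratio of nuclear to cytoplasmic median beta-catenin stain intensity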
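Test system: HeLa cells, endogenous beta-catenin; Compound: single 5 µM dose plus 0.02–20 µM confirmation series; Times: compound exposure 24 h at 37°C; Signal: fluorescence imaging of beta-catenin antibody stain plus DAPI; Read-out: % activation, nuclear-to-cytoplasmic median beta-catenin signal ratio per cell.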
Dynein transport: blocks dynein driven cargo transport along microtubules; 0.47% of 220,000 active; z-score, hits read low; 3617.4 mouse cells, GR-EGFP nuclear translocation imaging; test concentration mostly 20 µM; stimulated with dexamethasone, 1 µM; stronger effect = lower value;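 active means plate z-score of nuclear minus cytoplasmic receptor signal below a set negative limit, without overly bright fluorescence or cell loss, cut at about -3.5 in these data, passing the limit was not always enough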;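 further: z-score of nuclear minus cytoplasmic ring GR-EGFP intensity difference per well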
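Also added – dexamethasone, 1.0 µM final · Buffer or medium – tet-free, stripped-serum medium · Schedule – induction 48 h, compound 1 h, agonist 30 min · Detection – formaldehyde fixation, Hoechst nuclear stain, 10x automated fluorescence imaging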
MT stabilizer: stabilizes microtubules in HeLa cells | HeLa tubulin immunostaining HCS, 24 h; share of cells brighter than vehicle mean+2SD | % tubulin-high responders, % at 10 µM | 0.83% of 200,000 active | AID 2205;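 active means plate Z-score above 3 for both tubulin-high and condensed-nucleus cell shares, with cell loss under 80%, at 10 µM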;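 further: anti alpha tubulin signal scored within the nucleus-defined area of each cell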
L major viab: inhibitors of Leishmania major promastigote growth. Leishmania major promastigotes, resazurin fluorescence viability. inhibition, % at 10 µM. 9% of 200,000 active. AID 1063; in the data active means inhibition above about 50%;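 further: promastigotes grown with compound for 44 hours at 28 °C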
Each line names hits and unclear results; the compound was inactive in the other large screens.

CC(C)=CCN1CCN(Cc2cccn2-c2ncccn2)CC1CCO (stereo not given)	none
O=C(NCc1ccc2c(c1)OCO2)C1CCCN(S(=O)(=O)c2cccc3cccnc23)C1 (stereo not given)	none
CN1/C(=C\P(=O)(N(C)C)N(C)C)C(C)(C)c2ccccc21	L major viab 99
CCOC(=O)N1CCN(CC(=O)Nc2sccc2C#N)CC1	none
CCOC(=O)C1CCN(Cc2ccc(F)cc2F)CC1	L major viab 89
CC(=O)c1c(C)[nH]c(C(=O)N2CCN(c3cc(Cl)ccc3C)CC2)c1C	MT stabilizer 53 (no result: bCat nuc transl)
C/C(=N/N=C/c1ccc(N(C)C)cc1)c1ccccc1	L major viab 80.3 (no result: bCat nuc transl)
COc1ccc(S(=O)(=O)Nc2cc(Sc3ncn[nH]3)c(O)c3ccccc23)cc1	Dynein transport -4.47, L major viab 100.4 (no result: HSV replic up, bCat nuc transl)
COCC(=O)Nc1ncc(S(=O)(=O)c2ccc([N+](=O)[O-])cc2)s1	none
CC1CCc2c(nc3ncnn3c2N2CC(C)OC(C)C2)C1 (stereo not given)	none
O=[N+]([O-])c1cccc(-c2ccc(/C=N/Nc3nc(N4CCCCC4)nc(N4CCCCC4)n3)o2)c1	L major viab 90
COC(=O)C1C(=O)C2=C(CC1C)NC(C)=C(C(=O)OC1CCCC1)C2c1ccc(N(C)C)cc1 (stereo not given)	L major viab 59
CCOC(=O)C1CCN(Cc2ccc(OC)c(C)c2OC)CC1	L major viab 64
CC1=C(C(=O)OCc2ccccc2)C(c2ccc(C#N)cc2)NC(=O)N1CCCC(=O)O (stereo not given)	none (no result: bCat nuc transl)
Cc1cc(C(=O)NNC(=O)c2nn(C)c(=O)c3ccccc23)c(C)o1	L major viab 65.4
O=S(=O)(c1cccc(-c2nnc(-c3ccc(Br)cc3)o2)c1)N1CCCCCC1	none
COc1cc(/C=C2\N=C(c3ccccc3)NNC2=O)cc(OC)c1OC	bCat nuc transl 64.6 (no result: MT stabilizer, L major viab)
CCN1CC(C)C(O)(c2ccccc2)CC1C (stereo not given)	L major viab 79
COc1cccc2cc(-c3nc4ccccc4o3)c(=O)oc12	L major viab 58 (no result: bCat nuc transl)
O=S(=O)(/C=C/c1ccccc1)N1CCN(c2nc(-c3ccccc3)nc3ccccc23)CC1	L major viab 65
CN(C)C(=S)NC(=O)C12CC3(C)CC(C)(CC(C)(C3)C1)C2	none (no result: MT stabilizer, L major viab)
O=S(=O)(c1ccc2nc(SCc3ccc(Cl)cc3)[nH]c2c1)N1CCOCC1	L major viab 81.3
O=[N+]([O-])c1ccc(C[n+]2cc(-c3ccc(Cl)c(Cl)c3)n3c2CCCCC3)cc1	none (no result: MT stabilizer, L major viab)
CC(=O)CSc1nnc(NC(=O)CCc2ccccc2)s1	none (no result: bCat nuc transl)
Cc1cc(N2CCN(C)CC2)nc2ccc(NC(=S)N3CCCCC3)cc12	none
Cc1cc2oc(=O)cc(CN3CCCc4ccccc43)c2cc1C	L major viab 99.3
CN(C)c1nc(N(C)C)nc(N2CC(=O)N(c3ccccc3)C2=N)n1	none
COc1cc(C2C=C(Nc3ccccc3)C(=O)N2c2ccccc2)ccc1O (stereo not given)	none
CSCC(=O)N1CCCC(CO)(Cc2ccccc2C)C1 (stereo not given)	none
CCOC(=O)CSc1nnc([C@H](Cc2ccccc2)NC(=O)OC(C)(C)C)o1	none
CCOCCCNC(=O)c1cc2c(-c3ccc(Cl)cc3)nn(C)c2s1	none (no result: bCat nuc transl)
CCc1cccc2c(C(=O)CSc3nncn3-c3ccc(OC)cc3)c[nH]c12	L major viab 53 (no result: bCat nuc transl)
Oc1ccc(/C=N/Nc2ccc3ccccc3c2)c(O)c1	L major viab 85
N#CC1=C(N)Oc2c(ccc3ccccc23)C1c1cccs1 (stereo not given)	bCat nuc transl 131, MT stabilizer 20
O=C(O)c1[nH]c2ccc([N+](=O)[O-])cc2c1-c1ccccc1	none (no result: MT stabilizer, L major viab)
O=C(C1CC1)N1CCC(c2nc(-c3ccc(S(=O)(=O)N4CCCC4)cc3)no2)CC1	L major viab 53 (no result: bCat nuc transl)
COc1cc2oc3ccccc3c2cc1N(CC(=O)N(C)C)S(=O)(=O)c1ccccc1	none
Brc1ccc(OCCOCCN2CCOCC2)cc1	L major viab 90
CCOC(=O)N1CCC(N2CCCC(CO)(Cc3ccccc3C)C2)CC1 (stereo not given)	L major viab 88
CN(C)c1ccc(/C=N/NC(=O)c2ccccc2Cl)cc1	bCat nuc transl 76.7, MT stabilizer 21.2
O=S(=O)(/C(=C/c1ccc(C(F)(F)F)cc1)c1nc2ccccc2[nH]1)c1ccccc1	L major viab 100.4
c1ccc2c(c1)CCNC2c1ccncc1 (stereo not given)	none (no result: MT stabilizer, L major viab)
CCNC(=S)NNC(=O)CSc1nc2ccccc2[nH]1	none
CN(CCN1CCOCC1)Cc1nc(-c2ccccc2)no1	L major viab 90
O=C(Cc1cccs1)Nc1ccccc1NC(=O)Cc1cccs1	none
O=C(NCCc1ccccc1F)/C(=C/c1cccnc1)NC(=O)c1ccccc1	none
O=C(CN(Cc1ccccc1)S(=O)(=O)c1ccc(Br)cc1)NCc1ccco1	L major viab 99.9 (no result: bCat nuc transl)
CC(C)(C)c1ccc(C(=O)/C(C#N)=C/c2cccs2)cc1	none (no result: MT stabilizer, L major viab)
Cc1nnsc1-c1nnc(SCC(=O)c2ccc(F)cc2)n1C1CC1	none (no result: MT stabilizer, L major viab)
COc1ccc(N2CCN(c3cc(C)c4ccc(C)cc4n3)CC2)cc1	none
Cc1ccc2[nH]c(=O)c(C3C(C#N)=C(N)Oc4c3ccc3cccnc43)cc2c1 (stereo not given)	L major viab 96
COC(=O)COc1ccc(/C=N/NC(=O)c2ccc(N(Cc3ccccc3)S(C)(=O)=O)cc2)cc1	L major viab 58.4
Fc1ccccc1N1CCN(C(c2cccs2)c2nnnn2CCc2ccccc2)CC1 (stereo not given)	none (no result: HSV replic up)
CCN(CC)S(=O)(=O)c1cccc(N=NC2=C(O)CCCC2=O)c1	L major viab 61
CCN1CCN(c2nc(C)c3c(n2)CCCC3=O)CC1	none (no result: bCat nuc transl)
O=C(OCCCN1CCCC1)C1(c2ccccc2)CCCC1	L major viab 100 (no result: bCat nuc transl)
c1ccc(OCCN2C3=NCCN3c3ccccc32)cc1	L major viab 101
CCOc1cccc2cc(-c3csc(NC(=O)CCC(=O)NCCCN4CCC(C)CC4)n3)c(=O)oc12	L major viab 62
COC(=O)c1ccc2c(c1)N(Cc1ccccc1F)C(=O)c1ccccc1S2=O (stereo not given)	L major viab 100
CN1CCN(CC(C)(C)NS(=O)(=O)c2ccc(Cl)cc2)CC1	L major viab 94
O=C(CSc1nnc(NC2CCCCC2)s1)Nc1ccc2c(c1)C(=O)c1ccccc1C2=O	none
CCN1CCN(c2nc3ccccn3c(=O)c2/C=C(\C#N)S(=O)(=O)c2ccccc2)CC1	none (no result: MT stabilizer, L major viab)
Cc1cc(C)c2c(n1)nn1c(NCCCN3CCOCC3)cc(C)nc21	none (no result: HSV replic up, bCat nuc transl)
Cc1cccc(-c2ncc(CN3CCCC(CO)(Cc4cccc(Cl)c4)C3)cn2)c1 (stereo not given)	none
Cc1cc(NC2CCCCC2)nc(NCc2ccccc2)n1	L major viab 97
COc1ccc(C(=O)Nc2ccc3c4c(cccc24)CC3)cc1	none
c1cncc(-c2nc(NCc3cccs3)c3ccccc3n2)c1	none
Cc1cc(C)nc(N/N=C/C2=C(O)CC(c3ccc(F)cc3)CC2=O)n1 (stereo not given)	none (no result: MT stabilizer, L major viab)
